Source: PubChem
In the library only some 1.9% were active in any assay of this set; here they are far more common.
MBD2 inh = inhibitors of MBD2 binding to methylated DNA, primary screen, biochemical, TR-FRET, DNA-binding domain, human; 370,000 tested, 0.31% active; MBD2 binding to methylated oligonucleotide; inhibition, % at 4.4 µM; Methyl-CpG-binding domain protein 2 (Homo sapiens), Q9UBB5; in the data active means inhibition above about 13%
Target sequence (Q9UBB5 whole entry, looked up, the tested form may be a part): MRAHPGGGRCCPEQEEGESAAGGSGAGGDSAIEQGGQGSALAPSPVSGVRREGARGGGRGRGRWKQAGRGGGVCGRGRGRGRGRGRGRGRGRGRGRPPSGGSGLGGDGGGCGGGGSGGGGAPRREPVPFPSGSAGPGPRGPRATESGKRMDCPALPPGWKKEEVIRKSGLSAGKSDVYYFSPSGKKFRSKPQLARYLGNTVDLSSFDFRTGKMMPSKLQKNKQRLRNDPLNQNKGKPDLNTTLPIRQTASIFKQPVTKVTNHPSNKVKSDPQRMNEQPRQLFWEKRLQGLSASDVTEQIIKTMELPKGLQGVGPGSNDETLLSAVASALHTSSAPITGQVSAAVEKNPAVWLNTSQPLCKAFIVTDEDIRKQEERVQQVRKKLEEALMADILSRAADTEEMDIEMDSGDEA
LEDGF integ inh = blockers of LEDGF/p75-dependent integrase strand transfer – biochemical, TR-FRET, high throughput, primary screen | TR-FRET IN-LEDGF/p75 DNA integration, Eu/Cy5 | inhibition, % at 3.7 µM | 370,000 tested, 0.64% active | AID 743269, 2014;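 active means inhibition above the screen-wide mean plus 3 SD, cut at about 13% in these data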;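 further: signal is the Cy5 over europium emission ratio at 671 and 618 nm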
UHRF1 binding = UHRF1 methylated DNA binding inhibitors, primary screen, counter-screen for MBD2 inhibitor project, biochemical, TR-FRET, human UHRF1, single concentration | E3 ubiquitin-protein ligase UHRF1 (Homo sapiens), Q96T88 | UHRF1 binding to methylated oligo | inhibition, % at 4.4 µM | 370,000 tested, 0.75% active | AID 687016, 2013; in the data active means inhibition above about 21%;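 further: UHRF1 SRA domain binding a hemimethylated CpG hairpin DNA probe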
TDP2 inh = human TDP2 enzyme inhibitors, primary screen, biochemical, epi absorbance, recombinant enzyme; inhibition, % at 12.8 µM; Tyrosyl-DNA phosphodiesterase 2 (Homo sapiens), O95551; 370,000 tested, 0.34% active; AID 720702, 2013; T5PNP hydrolysis, p-nitrophenol absorbance 415 nm;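 active means inhibition above the mean of all tested compounds plus 3 SD, set per campaign, cut at about 25% in these data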
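Assay system: recombinant human TDP2 / Reagent: T5PNP substrate at 5 mM, a TopII-DNA adduct mimic / Measured by: epi absorbance from released p-nitrophenol / Evaluation: % inhibition relative to enzyme-containing and enzyme-free wells / Control set: enzyme-free and DMSO wells / Replicates: each compound tested once, singlicate / Schedule: enzyme reaction with compound for 2 h at 37 °C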
Rin1-Abl PPI inh = inhibitors of Rin1-Abl protein binding, primary screen, biochemical, TR-FRET; Tyrosine-protein kinase ABL1 (Homo sapiens) + Ras and Rab interactor 1 (Homo sapiens), …; 360,000 tested, 0.4% active; inhibition, % at 7.35 µM; AID 588664, 2011; in the data active means inhibition above about 5%, passing the limit was not always enough
Hits are given with their value.

Screening CC1(C)c2ccccc2-c2nc3ccccc3cc2C1N1CCOCC1 (configuration not stated) returned MBD2 inh inactive, LEDGF integ inh inactive, UHRF1 binding inactive, TDP2 inh inactive and Rin1-Abl PPI inh inactive.
For CC(=O)OC12CCCN(C1)/C(=C/c1ccc(Cl)cc1)C2 (configuration not stated) the results were MBD2 inh inactive, LEDGF integ inh inactive, UHRF1 binding inactive and TDP2 inh inactive.
Screening COC(=O)[C@]12C[C@H](CC(=O)NCC3CCCCC3)C(=O)N(CCc3ccc(OC)c(OC)c3)C1=C[C@H](C(C)(C)C)O[C@@H]2C returned MBD2 inh inactive, LEDGF integ inh inactive, UHRF1 binding 23 and TDP2 inh inactive.
`O=C(O)c1ccc(C(=O)c2ccc3c(c2)C(=O)N(CCO)C3=O)cc1` gave MBD2 inh inactive, LEDGF integ inh inactive, UHRF1 binding 22.3, TDP2 inh inactive and Rin1-Abl PPI inh inactive.
For N=C1C(c2nc3ccccc3s2)=C(O)CN1NC(=O)c1ccccc1[N+](=O)[O-] the results were MBD2 inh inactive, LEDGF integ inh inactive, UHRF1 binding inactive, TDP2 inh inactive and Rin1-Abl PPI inh inactive.
For CCOc1ncccc1C(=O)N1CCN(S(=O)(=O)c2ccccc2)CC1 the results were MBD2 inh inactive, LEDGF integ inh inactive, UHRF1 binding inactive, TDP2 inh inactive and Rin1-Abl PPI inh inactive.
Screening Nc1cccc2cc(S(=O)(=O)O)ccc12 returned MBD2 inh inactive, LEDGF integ inh 39.2, UHRF1 binding 46.5, TDP2 inh 27.0 and Rin1-Abl PPI inh inactive.
Screening CN(C(=S)NC(=O)C12CC3CC(CC(C3)C1)C2)c1ccc(O)cc1 returned MBD2 inh inactive, LEDGF integ inh 15.3, UHRF1 binding inactive, TDP2 inh inactive and Rin1-Abl PPI inh inactive.
C[C@@H]1CN([C@@H](C)CO)C(=O)CCCn2cc(nn2)CO[C@H]1CN(C)C(=O)NC1CCCCC1 was read as MBD2 inh inactive, LEDGF integ inh inactive, UHRF1 binding 21 and TDP2 inh inactive.
For COc1ccc(C(=O)/C(=C/N(C)C)S(=O)(=O)c2ccccc2)cc1 the results were MBD2 inh inactive, LEDGF integ inh inactive, UHRF1 binding 55, TDP2 inh inactive and Rin1-Abl PPI inh inactive.
`CCC[C@H]1[C@@H](OC(=O)N2CCOCC2)CC[C@@]23CCCN2C(=O)CCC[C@@H]13` gave MBD2 inh inactive, LEDGF integ inh inactive, UHRF1 binding inactive and TDP2 inh inactive.
`CC1CCCC(NC(=O)CSc2nncs2)C1C` (configuration not stated) gave MBD2 inh inactive, LEDGF integ inh inactive, UHRF1 binding inactive, TDP2 inh inactive and Rin1-Abl PPI inh inactive.
Screening COc1cc2c(cc1NC(=O)CSc1nnc(-c3cccc(Cl)c3)n1-c1ccccc1)oc1ccccc12 returned MBD2 inh inactive, LEDGF integ inh inactive, UHRF1 binding inactive and TDP2 inh inactive.
`Cc1c(NC(=O)c2ccco2)cccc1-c1nc2cccnc2s1` gave MBD2 inh inactive, LEDGF integ inh inactive, UHRF1 binding inactive, TDP2 inh inactive and Rin1-Abl PPI inh inactive.
For Cc1ccc(C(=O)Cn2nnc(-c3ccccc3-n3cnnn3)n2)cc1 the results were MBD2 inh inactive, LEDGF integ inh inactive, UHRF1 binding inactive, TDP2 inh inactive and Rin1-Abl PPI inh inactive.
Screening c1ccc(-c2nnc3n2N=C(c2ccc4ccccc4c2)CS3)nc1 returned MBD2 inh inactive, LEDGF integ inh inactive, UHRF1 binding inactive and TDP2 inh inactive.
Screening COc1ccc(/C=C/c2nc(-c3ccccc3O)n[nH]2)cc1 returned MBD2 inh inactive, LEDGF integ inh inactive, UHRF1 binding 66.0, TDP2 inh inactive and Rin1-Abl PPI inh inactive.
